In PubChem BioAssay AID651608 (The Scripps Research Institute Molecular Screening Center, 2012) one finds inhibition data, which are given here for 37 compounds.

Structures are written as SMILES. The list shows a part of the results. Values without a mark were called inactive. Active and inactive are the calls of the source.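 How the source made its calls: active means average inhibition over triplicates above the hit cutoff set in the earlier primary screen (cut at about 25% in these data); inactive means the rest.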

The target of this experiment is ADP-ribosylation factor GTPase-activating protein 1 (Rattus norvegicus) (UniProt Q62848). As to the kind of experiment: retest of rat ARFGAP1 GAP activity blockers – biochemical, fluorescence polarization, triplicate, confirmation (AID 651608).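 Further: 0% = Arfgap1 plus ARF1-GTP with DMSO and 100% = wells lacking Arfgap1.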 The settings on record: ARFGAP1-stimulated ARF1 GTP hydrolysis, GDP tracer FP; at 16.5 µM; stronger effect = higher value. The gist of the method: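 material = rat Arfgap1 GAP domain 1-136 plus human ARF1 Δ1-17 | buffer or medium = HEPES-based assay buffer at pH 7.5 | times = reaction 120 min at 25 °C after 20 min pre-incubation | technique = GDP tracer fluorescence polarization | read-out = percent inhibition | benchmarks = high control wells lacking Arfgap1 | repeats = three replicates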
Sequence of ADP-ribosylation factor GTPase-activating protein 1 (Rattus norvegicus) (Q62848 whole entry, looked up, the tested form may be a part): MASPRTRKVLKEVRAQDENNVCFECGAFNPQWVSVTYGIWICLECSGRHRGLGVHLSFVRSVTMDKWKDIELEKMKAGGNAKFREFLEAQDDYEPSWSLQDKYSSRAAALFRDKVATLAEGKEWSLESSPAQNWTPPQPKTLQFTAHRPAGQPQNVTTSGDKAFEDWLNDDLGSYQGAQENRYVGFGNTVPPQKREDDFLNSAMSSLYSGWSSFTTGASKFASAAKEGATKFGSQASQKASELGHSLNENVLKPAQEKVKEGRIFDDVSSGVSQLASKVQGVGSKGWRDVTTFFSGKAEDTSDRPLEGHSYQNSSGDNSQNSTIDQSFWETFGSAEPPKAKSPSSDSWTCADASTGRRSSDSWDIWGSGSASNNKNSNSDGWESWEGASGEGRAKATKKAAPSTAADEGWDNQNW
Background: In fluorescence polarisation assays a small probe gives low polarisation when free and higher when bound to something large.
As to `COc1ccccc1OCC(=O)OCn1c(SC)nnc(C)c1=O`, the inhibition (as a rule, the drop in the measured response relative to a control, in per cent) was 0.34%. As to `Cc1ccc2nc(SCC(=O)N3CC(C)OC(C)C3)nc(=O)n2c1` (configuration not stated), the inhibition is 90.3% (active). For `COc1ccc(C(N)c2csc(NC(=O)Nc3cccc(C(F)(F)F)c3)n2)cc1` (configuration not stated), the inhibition was 19.2%. As for `c1ccc(-c2cc(-c3nnc4sc(-c5ccccn5)nn34)[nH]n2)cc1`, the inhibition is 36.3% (active). Next, `COc1ccc(CNC(=O)C(Cc2ccccc2)n2cccc2)cc1` (configuration not stated): 2%; `O=C(Nc1cccc(-c2nc3ccccc3[nH]2)c1)c1ccc(C(=O)Nc2cccc(-c3nc4ccccc4[nH]3)c2)cc1`: 60.7% (active); `Cc1ccc2nc(N3C(=O)C(O)=C(C(=O)c4ccco4)C3c3cccc(O)c3)sc2c1` (configuration not stated): 18.3%.

`COc1cccc(CNc2nc(C(F)(F)F)nc3ccccc23)c1`: the inhibition was 8.01%.

`COc1ccc(-n2nc3c(N4CCC(C(=O)NCc5ccccc5)CC4)nnc(C)c3c2C)cc1`: the inhibition was 44% (active).

As to `COCCNc1cc(-c2ccccc2)nc2cc(-c3cccc(F)c3)nn12`, the inhibition is 10.8%. For `CC(C)CCSc1ncnc2c1oc1nc3c(cc12)COC(C)(C)C3`, the inhibition was 1.56%. In the case of `CCO[C@@H]1OC(C(N)=O)=C[C@H](c2ccc(Br)cc2)[C@H]1CCCO` it was 0.74%; in that of `Cc1ccc(-n2ncc3c2ncn2nc(-c4ccco4)nc32)c(C)c1`, 3.31%. Next, `Nc1ccc(S(=O)(=O)Nc2nccc(/C=C/c3ccc(Br)s3)n2)cc1`: -3.16%; `COc1ccc(C(CNC(=O)c2cccc(S(=O)(=O)Nc3ccccc3Cl)c2)N2CCOCC2)cc1` (configuration not stated): 4.17%. Next, `O=C(O)CCn1cc(/C=C/C(=O)c2ccc(Cl)cc2)c(-c2cccc(Br)c2)n1`: -2.84%.

Regarding `CN(C)CCNC(=O)c1ccc(-c2cn3c(-c4ccc(Oc5ccccc5)cc4)cnc3cn2)cc1`, the inhibition was 48.8% (active). In the case of `C#C[C@]1(O)CC[C@H]2[C@@H]3CCC4=CC(=O)CC[C@@H]4[C@H]3CC[C@@]21CC` it was 4.82%; in that of `Cn1c(=O)[nH]c(=O)c2c1nc(N1CCN(CCO)CC1)n2CCSc1nc2ccccc2s1`, -2.06%. Next, `COc1ccc(Cl)cc1NC(=O)Cn1nc(-c2ccc(C)cc2)n(C)c1=S`: 1.54%. For `CCN(CC)c1ccc(NC(=O)CN2CCN(c3ccccn3)CC2)cc1`, the inhibition was -5.51%.

Consider `CCOC(=O)c1ccc(Nc2cc3ccccc3c(=O)[nH]2)cc1`, for which the inhibition was 9.83%. Next, `CCOC(=O)C1CCN(C(c2cc3cc(C)cc(C)c3[nH]c2=O)c2nnnn2C2CCCCC2)CC1` (configuration not stated): 0.48%; `O=C(CCc1ccccc1)Nc1ncc([N+](=O)[O-])s1`: -7.17%.

On to `O=C(/C=C/c1cn(-c2ccccc2)nc1-c1ccc2c(c1)OCCO2)NCCCN1CCOCC1`, for which the inhibition is 13%. Take `O=C(O)CSCc1ccc(C(=O)O)o1`: the inhibition was 5.16%. As for `COc1ccc(-c2csc(Nc3ccc(O)cc3)n2)cc1`, the inhibition is 4.53%. In the case of `COc1ccc(/C=C2\SC(=S)N(CCCC(=O)NC3CCCC3)C2=O)cc1OC` it was -4.01%; in that of `OC(COc1cccc(OCC(O)CN2CCCC2)c1)CN1CCCC1` (configuration not stated), 1.32%.

For `Cc1cc(C)cc(NC(=O)C2CCCN(S(=O)(=O)c3ccc4[nH]c(=O)ccc4c3)C2)c1` (configuration not stated), the inhibition was 0.48%.

Regarding `O=C(NC1CCCCC1)c1ccc(CNc2c(N3CCOCC3)c(=O)c2=O)cc1`, the inhibition was -1.66%.

Turning to `COC(=O)c1cc2c(c3c4ccccc4n(S(=O)(=O)c4cccc(C)c4)c13)C(=O)N(Cc1ccccc1)C2`, the inhibition is -0.32%.

For the compound `CCn1c(SCc2cc(=O)n3ccsc3n2)nc2ccccc21`, the inhibition is -5.82%.

Regarding `COc1ccc(NC(=O)c2cn(-c3ccccc3)nc2SC)cc1`, the inhibition was 18.4%. Next, `CCNS(=O)(=O)c1ccc(NC(=O)Nc2cccc(C(F)(F)F)c2)cc1`: 18.2%. Turning to `Cc1ccc(NC(=O)c2ccc(Oc3ncccn3)cc2)cc1`, the inhibition is 1.89%. With `CC1CCc2[nH]c3ccc(C(=O)N(C)CC(=O)Nc4cccc(F)c4)cc3c2C1` (configuration not stated), the inhibition was 1.73%.
